Converted amounts (≈) assume the structure as drawn.
Tests used:
[1] = Toxicity in Artemia salina (brine shrimp) […]; format: organism-based; details: in vivo
Fusarium graminearum = experiment: Antifungal activity against Fusarium graminearum at 28 degC after 48 hr microbroth dilution method; format: functional
Procedure, shortened: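 Microbroth dilution in PD medium. Fungi were grown 18 h at 28 ± 0.5 °C and 150 rpm, then diluted to about 1 × 10^6 CFU. Compounds (2 mg/mL DMSO stock) were serially diluted in triplicate and fungal suspension added. Incubated 48 h at 28 ± 0.5 °C. MIC was the lowest concentration with no visible growth. Controls: DMSO, carbendazim, hymexazol.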

Botrytis cinerea = experiment: Antifungal activity against Botryotinia fuckeliana at 28 degC after 48 hr microbroth dilution method; format: functional
Procedure, shortened: (§1)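 Plant-pathogenic fungi isolated from infected plant organs. Fungi grown 18 h in PD medium at 28 ± 0.5 °C and 150 rpm, then diluted to about 1 × 10^6 CFU in PD medium. Compounds at 2 mg/mL DMSO stock, serially diluted in triplicate in PD medium in 96-well plates before the fungal suspension was added. DMSO served as negative control. After 48 h at 28 ± 0.5 °C, MIC taken as the lowest concentration with no visible growth.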

[2] = tested on: Fusarium oxysporum f. sp. vasinfectum; experiment: Antifungal activity against Fusarium oxysporum f. sp. vasinfectum at 28 degC after 48 hr microbroth dilution method; format: functional; procedure, shortened: as §1
Mythimna separata = experiment: Antifeedant activity against Mythimna separata (Oriental armyworm) larvae assessed as antifeedant index by area of the leaf consumed; format: functional; parameters: concentration or dose not given beside the values
Procedure, shortened: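 Positive control prepared at 10 mg/mL in acetone; leaves treated with acetone alone served as control. Ten treated leaves and 10 larvae per Petri dish lined with moistened filter paper. Held at 25 ± 2 °C, 12L:12D, 65−80% rh. Leaf area consumed recorded after 48 h. AFI = (C − T)/C × 100%, from control and treated areas consumed. Three repetitions.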

Alternaria alternata = experiment: Antifungal activity against Alternaria alternata at 28 degC after 48 hr microbroth dilution method; format: functional; procedure, shortened: as §1
Fusarium solani = experiment: Antifungal activity against Fusarium solani at 28 degC after 48 hr microbroth dilution method; format: functional; procedure, shortened: as §1
[3] = tested on: Fusarium oxysporum f. sp. niveum; experiment: Antifungal activity against Fusarium oxysporum f. sp. niveum at 28 degC after 48 hr microbroth dilution method; format: functional; procedure, shortened: as §1
[4] = tested on: Colletotrichum gloeosporioides; experiment: Antifungal activity against Colletotrichum gloeosporioides at 28 degC after 48 hr microbroth dilution method; format: functional; procedure, shortened: as §1
Alternaria solani = experiment: Antifungal activity against Alternaria solani at 28 degC after 48 hr microbroth dilution method; format: functional; procedure, shortened: as §1

SMILES	LC50 [1] [µg/mL]	MIC (Fusarium graminearum) [µg/mL]	MIC (Botrytis cinerea) [µg/mL]	MIC [2] [µg/mL]	AFI (Mythimna separata) [%]	MIC (Alternaria alternata) [µg/mL]	MIC (Fusarium solani) [µg/mL]	MIC [3] [µg/mL]	MIC [4] [µg/mL]	MIC (Alternaria solani) [µg/mL]
O=C1C[C@@H](O)[C@H](O)c2cccc(O)c21 (relative stereo)	> 100	–	–	–	–	–	–	–	–	–
C[C@@H]1N[C@H]2N(C1=O)c1ccccc1[C@@]2(O)C[C@@H]1C(=O)N[C@@H](C)c2nc3ccccc3c(=O)n21 [FUMIQUINAZOLINE A]	39.7 (≈ 89.1 µM)	12.5 (≈ 28.1 µM)	12.5 (≈ 28.1 µM)	50 (≈ 112 µM)	45	12.5 (≈ 28.1 µM)	50 (≈ 112 µM)	25 (≈ 56.1 µM)	12.5 (≈ 28.1 µM)	12.5 (≈ 28.1 µM)
O=c1cc[nH]c(=O)[nH]1 [URACIL]	> 100	–	–	–	–	–	–	–	–	–
O=C1[C@@H]2C[C@@H](O)CN2C(=O)[C@@H]2CCCN12	> 100	–	–	–	–	–	–	–	–	–
C[C@@H]1NC(=O)[C@H]2CCCN2C1=O	> 100	–	–	–	–	–	–	–	–	–
CC(C)C[C@@H]1NC(=O)[C@@H]2CC(O)CN2C1=O (stereo partly specified)	> 100	–	–	–	–	–	–	–	–	–
COC(=O)Nc1nc2ccccc2[nH]1 [CARBENDAZIM]	–	6.25 (≈ 32.7 µM)	12.5 (≈ 65.4 µM)	25 (≈ 131 µM)	–	6.25 (≈ 32.7 µM)	25 (≈ 131 µM)	12.5 (≈ 65.4 µM)	6.25 (≈ 32.7 µM)	12.5 (≈ 65.4 µM)
COc1ccc2c3c([nH]c2c1)[C@H](C=C(C)C)N1C(=O)[C@@H]2CCCN2C(=O)[C@@]1(O)[C@H]3OC [CYCLOTRYPROSTATIN B]	37.9 (≈ 89.1 µM)	12.5 (≈ 29.4 µM)	12.5 (≈ 29.4 µM)	25 (≈ 58.8 µM)	–	12.5 (≈ 29.4 µM)	25 (≈ 58.8 µM)	12.5 (≈ 29.4 µM)	12.5 (≈ 29.4 µM)	12.5 (≈ 29.4 µM)
COc1ccc2c(c1)N[C@@]1(C2=O)[C@H](C=C(C)C)N2C(=O)[C@@H]3CCCN3C(=O)[C@]2(O)[C@H]1O	> 100	–	–	–	5	–	–	–	–	–
Cc1cc(O)no1 [HYMEXAZOL]	–	12.5 (≈ 126 µM)	12.5 (≈ 126 µM)	25 (≈ 252 µM)	–	12.5 (≈ 126 µM)	50 (≈ 505 µM)	12.5 (≈ 126 µM)	12.5 (≈ 126 µM)	12.5 (≈ 126 µM)
CC(C)=CCc1cccc2c(C[C@@H]3NC(=O)[C@H](C)NC3=O)c[nH]c12 [TEREZINE D]	> 100	–	–	–	–	–	–	–	–	–
C[C@H]1C(=O)N2c3ccccc3[C@@]3(O)C[C@@H]4C(=O)N[C@](C)(c5nc6ccccc6c(=O)n54)N1[C@@H]23 [FUMIQUINAZOLINE D]	> 100	25 (≈ 56.4 µM)	25 (≈ 56.4 µM)	50 (≈ 113 µM)	10	25 (≈ 56.4 µM)	> 100	50 (≈ 113 µM)	25 (≈ 56.4 µM)	25 (≈ 56.4 µM)
CC(=O)O[C@@H]1C[C@H](O)[C@@]23CO[C@@H](O)[C@]1(C)[C@@H]2C[C@@H](O)[C@]1(C)[C@@H]3C(=O)[C@H](OC(C)=O)[C@@]2(C)[C@H](c3ccoc3)C[C@H]3O[C@]321 [TOOSENDANIN]	< 1	–	–	–	97.5	–	–	–	–	–
C[C@@H]1NC(=O)CNC1=O	> 100	–	–	–	–	–	–	–	–	–
O=C1NCC(=O)N2CCC[C@@H]12 [CYCLO(PROLYLGLYCYL)]	> 100	–	–	–	–	–	–	–	–	–
C[C@H]1NC(=O)[C@@H](Cc2c[nH]c3ccccc23)n2c1nc1ccccc1c2=O [FUMIQUINAZOLINE G]	78.8 (≈ 220 µM)	12.5 (≈ 34.9 µM)	12.5 (≈ 34.9 µM)	50 (≈ 140 µM)	–	12.5 (≈ 34.9 µM)	50 (≈ 140 µM)	50 (≈ 140 µM)	12.5 (≈ 34.9 µM)	25 (≈ 69.8 µM)
C[C@@H]1C(=O)N2c3ccccc3[C@@]3(O)C[C@H](n4cnc5ccccc5c4=O)C(=O)N1[C@H]23 [TRYPTOQUIVALINE O]	72.8 (≈ 181 µM)	50 (≈ 124 µM)	25 (≈ 62.1 µM)	> 100	–	25 (≈ 62.1 µM)	> 100	> 100	100 (≈ 249 µM)	12.5 (≈ 31.1 µM)
C[C@@H]1NC(=O)[C@@H]2CCCN2C1=O	> 100	–	–	–	–	–	–	–	–	–
COc1ccc2c3c4n(c2c1)[C@H](C=C(C)C)OOC(C)(C)C[C@@H]4N1C(=O)[C@@H]2CCCN2C(=O)[C@]1(O)[C@H]3O [VERRUCULOGEN]	15.8 (≈ 30.9 µM)	6.25 (≈ 12.2 µM)	6.25 (≈ 12.2 µM)	25 (≈ 48.9 µM)	55	6.25 (≈ 12.2 µM)	50 (≈ 97.7 µM)	12.5 (≈ 24.4 µM)	6.25 (≈ 12.2 µM)	12.5 (≈ 24.4 µM)
